Assay results from ChEMBL document CHEMBL1821703, “Anthraquinone derivatives induce G2/M cell cycle arrest and apoptosis in NTUB1 cells” (Bioorg Med Chem, 2011).
Activity calls are given as the source filed them. No cut-off for these calls is given here.

How the values were obtained:
[1] = tested on: PC-3; test: Cytotoxicity against human PC3 cells at >30 uM after 72 hrs by MTT assay; assay type: functional
In short: (§1)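 Cells seeded at 1000/well (NTUB1, PC3) or 5000/well (SV-HUC1), incubated overnight at 37 °C, then exposed to graded concentrations for 72 h. Compounds were made up in DMSO and diluted in medium to 0.1% DMSO. MTT (2 mg/mL in PBS) added for 3 h, formazan dissolved in DMSO, absorbance read at 540 nm. Viability expressed as % of control; IC50 by median-effect analysis.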

[2] = tested on: NTUB1; test: Induction of ROS production in human NTUB1 cells using H2DCFDA staining after 24 hrs by flow cytometry analysis; assay type: functional, cell-based
In short: (§2)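 NTUB1 cells treated 24 h with compounds, 20 µM cisplatin or 1 mM NAC. 10 µM H₂DCFDA added 30 min before harvest. Cells trypsinized, washed with PBS, and DCF green fluorescence read at once by FACScan flow cytometry through a 525-nm band-pass filter. Increase expressed with control set at 0%; three independent experiments.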

[3] = tested on: PC-3; test: Cytotoxicity against human PC3 cells after 72 hrs by MTT assay; assay type: functional; conditions: PC-3, 72 h, read-out: ED50 (the source's name); in short: as §1
[4] = Cytotoxicity against human NTUB1 cells after 72 hrs by MTT assay; assay type: functional; conditions: NTUB1, 72 h, read-out: ED50 (the source's name); in short: as §1
[5] = Cytotoxicity against human NTUB1 cells at >50 uM after 72 hrs by MTT assay; assay type: functional; in short: as §1
[6] = tested on: PC-3; test: Cytotoxicity against human PC3 cells at >50 uM after 72 hrs by MTT assay; assay type: functional; in short: as §1
[7] = Cytotoxicity against human NTUB1 cells at >30 uM after 72 hrs by MTT assay; assay type: functional; in short: as §1
[8] = tested on: NTUB1; test: Induction of up-regulation p21 expression in human NTUB1 cells at 20 uM after 24 hrs by Western blot analysis; assay type: functional, cell-based
In short: (§3)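 NTUB1 cells exposed 24 h, trypsinized, and resuspended in PBS. Lysed by boiling twice for 10 min in 2× sample buffer, separated by SDS–PAGE, and semi-dry blotted to nitrocellulose. Membranes blocked in 5% skimmed milk in TBST, probed with primary antibodies overnight at 4 °C, then secondary antibody 1 h at room temperature. ECL chemiluminescence detection; GAPDH as internal control.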

[9] = tested on: NTUB1; test: Induction of ROS production in human NTUB1 cells using H2DCFDA staining at 20 uM after 24 hrs by flow cytometry analysis in presence of 1 mM of NAC; assay type: functional, cell-based
[10] = tested on: NTUB1; test: Induction of up-regulation p21 expression in human NTUB1 cells at 10 uM after 24 hrs by Western blot analysis; assay type: functional, cell-based; in short: as §3
[11] = tested on: NTUB1; test: Increase of p53 protein expression in human NTUB1 cells at 10 to 20 uM after 24 hrs by Western blot analysis; assay type: functional, cell-based; in short: as §3
[12] = Cell cycle arrest in human NTUB1 cells assessed as accumulation at G2/M phase at 20 uM after 24 hrs using propidium iodide staining by flow cytometry analysis (reference value: 18.61%); assay type: functional, cell-based
In short: (§4)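 3 × 10⁵ NTUB1 cells per 6-cm dish, treated 24 h (medium-only control). Cells then stained with 50 µg/mL propidium iodide plus 50 µg/mL RNase A in PBS, 30 min at room temperature. DNA content read by FACScan flow cytometry; sub-G1 content taken as apoptosis. Values are mean ± SD of four independent experiments.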

[13] = Cell cycle arrest in human NTUB1 cells assessed as accumulation at S phase at 10 uM after 24 hrs using propidium iodide staining by flow cytometry analysis (reference value: 22.61%); assay type: functional, cell-based; in short: as §4
[14] = Cytotoxicity against human NTUB1 cells assessed as cell viability at 10 uM after 72 hrs by MTT assay relative to control; assay type: functional; conditions: NTUB1, 72 h, read-out: Activity; in short: as §1
[15] = Cytotoxicity against human SV-HUC1 cells at 3 to 10 uM after 72 hrs by MTT assay; assay type: cell-based; conditions: sv-huc1, 72 h; in short: as §1
[16] = Decrease of Bax protein expression in human NTUB1 cells at 10 to 20 uM after 24 hrs by Western blot analysis; assay type: functional, cell-based; in short: as §3
[17] = Cell cycle arrest in human NTUB1 cells assessed as accumulation at sub-G1 phase at 10 uM after 24 hrs using propidium iodide staining by flow cytometry analysis (reference value: 1.96%); assay type: functional, cell-based; in short: as §4
[18] = Cell cycle arrest in human NTUB1 cells assessed as accumulation at G2/M phase at 10 uM after 24 hrs using propidium iodide staining by flow cytometry analysis (reference value: 18.61%); assay type: functional, cell-based; in short: as §4
[19] = tested on: NTUB1; test: Induction of up-regulation cyclin B1 expression in human NTUB1 cells at 20 uM after 24 hrs by Western blot analysis; assay type: functional, cell-based; in short: as §3
[20] = tested on: NTUB1; test: Induction of down-regulation cyclin B1 expression in human NTUB1 cells at 10 uM after 24 hrs by Western blot analysis; assay type: functional, cell-based; in short: as §3
[21] = Cell cycle arrest in human NTUB1 cells assessed as accumulation at G1 phase at 10 uM after 24 hrs using propidium iodide staining by flow cytometry analysis (reference value: 56.06%); assay type: functional, cell-based; in short: as §4
[22] = Cytotoxicity against human NTUB1 cells assessed as cell viability at 10 uM after 72 hrs by MTT assay relative to control in presence of 1 mM of NAC; assay type: functional
In short: (§5)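 NTUB1 cells seeded at 1000/well, incubated overnight, then exposed 72 h to 1 mM NAC alone or to compound with NAC. MTT added for 3 h, formazan dissolved in DMSO, absorbance read at 540 nm. Viability expressed relative to untreated control; mean ± SD (n = 3) from one experiment in triplicate.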

[23] = Cytotoxicity against human NTUB1 cells assessed as cell viability at 20 uM after 72 hrs by MTT assay relative to control; assay type: functional; conditions: NTUB1, 72 h, read-out: Activity; in short: as §1
[24] = tested on: NTUB1; test: Induction of morphological changes in human NTUB1 cells assessed as increase of tetraploid DNA level using DAPI staining at 20 uM after 24 hrs by immunofluorescence microscopic analysis; assay type: functional, cell-based
In short: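 3 × 10⁵ NTUB1 cells per 6-cm dish treated 24 h. Fixed in 2% formaldehyde/PBS for 20 min, then cold methanol (−20 °C) for 3 min. Stained with DAPI 1 h at room temperature in the dark and examined by fluorescence microscopy.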

[25] = Cytotoxicity against human NTUB1 cells assessed as cell viability at 20 uM after 72 hrs by MTT assay relative to control in presence of 1 mM of NAC; assay type: functional; in short: as §5
[26] = Cell cycle arrest in human NTUB1 cells assessed as accumulation at G1 phase at 20 uM after 24 hrs using propidium iodide staining by flow cytometry analysis (reference value: 56.06%); assay type: functional, cell-based; in short: as §4
[27] = Cell cycle arrest in human NTUB1 cells assessed as accumulation at sub-G1 phase at 20 uM after 24 hrs using propidium iodide staining by flow cytometry analysis (reference value: 1.96%); assay type: functional, cell-based; in short: as §4
[28] = Cell cycle arrest in human NTUB1 cells assessed as accumulation at S phase at 20 uM after 24 hrs using propidium iodide staining by flow cytometry analysis (reference value: 22.61%); assay type: functional, cell-based; in short: as §4
[29] = tested on: NTUB1; test: Induction of ROS production in human NTUB1 cells using H2DCFDA staining at 1 mM after 24 hrs by flow cytometry analysis; assay type: functional, cell-based; in short: as §2
[30] = Cytotoxicity against human NTUB1 cells assessed as cell viability at 1 mM after 72 hrs by MTT assay relative to control; assay type: functional; conditions: NTUB1, 72 h, read-out: Activity; in short: as §5

With CCOC(=O)N1CCN(CCCOc2cc(O)c3c(c2)C(=O)c2ccccc2C3=O)CC1 the “inhibition (INH)” value [1] was 12.44%, the Activity [2] was “Active” and the EC50 [3] was over 30 µM. The EC50 [4] was 50.9 µM.

CCCNCCCOc1cc(O)c2c(c1)C(=O)c1ccccc1C2=O showed an EC50 [3] of 14 µM and an EC50 [4] of 18.9 µM.

CC(O)CNCCCOc1cc(O)c2c(c1)C(=O)c1ccccc1C2=O (configuration not stated) gave an EC50 [3] of 9.07 µM and an EC50 [4] of 12 µM.

In the case of O=C1c2ccccc2C(=O)c2c(O)cc(OCCCN3CCCCC3)cc21, the EC50 [3] is reported as 28.5 µM and the EC50 [4] is reported as 32.6 µM.

In the case of CCNCCCOc1cc(O)c2c(c1)C(=O)c1ccccc1C2=O, the EC50 [3] is reported as over 50 µM, the “inhibition (INH)” value [5] is reported as 23.2% and the EC50 [4] is reported as over 50 µM. For the same compound, the “inhibition (INH)” value [6] was 19.2%.

CCNCCCOc1ccc2c(c1)C(=O)c1ccccc1C2=O showed an EC50 [3] of 22.9 µM and an EC50 [4] of 24.4 µM.

Compound O=C1c2ccccc2C(=O)c2c(O)cc(OCCCNC3CCCCC3)cc21 has an EC50 [3] of 9.12 µM and an EC50 [4] of 8.37 µM.

In the case of CN1CCN(CCCOc2cc(O)c3c(c2)C(=O)c2ccccc2C3=O)CC1, the EC50 [3] is reported as over 50 µM, the “inhibition (INH)” value [7] is reported as 15.54% and the EC50 [4] is reported as over 30 µM. For the same compound, the “inhibition (INH)” value [6] was 44.36%.

In the case of CN(CCO)CCCOc1cc(O)c2c(c1)C(=O)c1ccccc1C2=O, the EC50 [3] is reported as 8.89 µM and the EC50 [4] is reported as 12.3 µM.

For O=C1c2ccccc2C(=O)c2c(O)cc(OCCCN3CCCC3)cc21, the Activity [8] was “Active”, the Activity [9] was “inactive” and the Activity [10] was “Active”. For the same compound, the Activity [11] was “Active”, the Activity [12] was 29.6% and the Activity [13] was 25.3%. The viability at 10 µM [14] was 57%, the Activity [15] was “Non-toxic” and the Activity [2] was “Active”. The EC50 [3] was 7.64 µM, the Activity [16] was “Active” and the Activity [17] was 2.47%. The Activity [18] was 19.2%, the Activity [19] was “Active” and the Activity [20] was “Active”. For the same compound, the Activity [21] was 51.4%, the Activity [22] was 57.4% and the EC50 [4] was 9.72 µM. For the same compound, the viability at 20 µM [23] was 13.1%, the Activity [24] was “Active” and the Activity [25] was 17.1%. The Activity [26] was 36.6%, the Activity [27] was 4.69% and the Activity [28] was 21.9%.

With O=C1c2ccccc2C(=O)c2c(O)cc(OCCCN3CCN(CCO)CC3)cc21 the EC50 [3] was over 50 µM, the “inhibition (INH)” value [5] was 18.75% and the EC50 [4] was over 50 µM. The “inhibition (INH)” value [6] was 18.54%.

In the case of CC(=O)N[C@@H](CS)C(=O)O [ACETYLCYSTEINE], the Activity [29] is reported as “inactive” and the viability at 1000 µM [30] is reported as 96.3%.

With O=C1c2ccccc2C(=O)c2c(O)cc(OCCCN3CCOCC3)cc21 the Activity [2] was “Active”, the EC50 [3] was 17.7 µM and the EC50 [4] was 20.4 µM.
